What was measured:
[1] = In vitro inhibitory activity against recombinant p56 lck tyrosine kinase expressed as a His-tagged protein in insect cells
How it was run: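 Mean of three separate experiments, with standard deviation within ±10%.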

[2] = […] inhibitory activity against proliferation of normal human peripheral blood T lymphocytes; type: functional
[3] = target: T1, Tyrosine-protein kinase JAK3 (Homo sapiens, UniProt P52333); test: inhibitory activity against Janus kinase 3
T1 sequence (P52333 whole entry): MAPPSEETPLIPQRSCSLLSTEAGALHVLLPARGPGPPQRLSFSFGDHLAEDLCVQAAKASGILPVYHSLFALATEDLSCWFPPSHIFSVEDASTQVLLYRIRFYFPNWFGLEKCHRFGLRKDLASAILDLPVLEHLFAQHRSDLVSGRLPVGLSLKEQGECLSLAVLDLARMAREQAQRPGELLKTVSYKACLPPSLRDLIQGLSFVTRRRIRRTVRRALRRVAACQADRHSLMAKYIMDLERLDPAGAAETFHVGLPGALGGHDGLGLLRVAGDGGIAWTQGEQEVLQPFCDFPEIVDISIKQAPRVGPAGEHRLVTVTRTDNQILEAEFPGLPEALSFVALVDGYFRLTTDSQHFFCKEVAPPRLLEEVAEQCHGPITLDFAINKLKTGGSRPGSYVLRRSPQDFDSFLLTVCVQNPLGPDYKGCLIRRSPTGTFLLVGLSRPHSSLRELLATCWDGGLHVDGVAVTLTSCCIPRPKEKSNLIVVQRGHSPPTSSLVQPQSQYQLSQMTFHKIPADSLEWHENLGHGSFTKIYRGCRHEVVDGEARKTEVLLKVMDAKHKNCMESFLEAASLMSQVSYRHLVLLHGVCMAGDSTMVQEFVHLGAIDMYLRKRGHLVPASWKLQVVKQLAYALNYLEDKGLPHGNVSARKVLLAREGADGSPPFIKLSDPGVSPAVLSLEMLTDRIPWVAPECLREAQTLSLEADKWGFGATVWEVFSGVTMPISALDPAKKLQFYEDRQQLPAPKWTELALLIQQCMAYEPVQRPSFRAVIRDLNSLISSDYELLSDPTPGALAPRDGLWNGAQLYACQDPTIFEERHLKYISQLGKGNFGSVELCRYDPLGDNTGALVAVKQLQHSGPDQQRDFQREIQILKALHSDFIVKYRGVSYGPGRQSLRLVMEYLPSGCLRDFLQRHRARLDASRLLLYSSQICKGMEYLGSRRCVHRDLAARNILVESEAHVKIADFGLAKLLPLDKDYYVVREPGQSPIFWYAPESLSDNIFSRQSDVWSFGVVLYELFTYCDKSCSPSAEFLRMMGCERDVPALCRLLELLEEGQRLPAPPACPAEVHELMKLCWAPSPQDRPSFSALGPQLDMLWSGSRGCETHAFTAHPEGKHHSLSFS
How it was run: (§1)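 Purified kinase enzyme inhibition, reported as IC50 in µM. Each value is the mean of three independent experiments.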

[4] = target: Tyrosine-protein kinase Fgr (Homo sapiens, UniProt P09769); test: Inhibitory activity against Fgr kinase
How it was run: (§2)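 Kinase selectivity panel: IC50 for inhibition of each isolated kinase enzyme, reported as the mean of three experiments.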

[5] = target: Tyrosine-protein kinase HCK (Homo sapiens, UniProt P08631); test: inhibitory activity against Hck kinase
[6] = target: Cyclin-dependent kinase 2 (Homo sapiens, UniProt P24941); test: Inhibitory activity against Cyclin-dependent kinase 2
[7] = target: Cyclin-dependent kinase 4 (Homo sapiens, UniProt P11802); test: Inhibitory activity against Cyclin-dependent kinase 4; how it was run: as §2
[8] = target: Proto-oncogene tyrosine-protein kinase Src (Homo sapiens, UniProt P12931); test: Inhibitory activity against Src tyrosine kinase; how it was run: as §1
[9] = target: Vascular endothelial growth factor receptor 2 (Homo sapiens, UniProt P35968); test: inhibitory activity against Vascular endothelial growth factor receptor 2; how it was run: as §2
[10] = Inhibitory activity against Fibroblast growth factor receptor 1
How it was run: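 Enzyme IC50 was measured within a kinase selectivity panel and is reported as the mean of three experiments.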

[11] = Plasma protein binding in mouse was determined; type: ADME, cell-free
Rattus norvegicus [12] = organism: Rattus norvegicus; test: Dose required for inhibition of paw swelling in rat adjuvant rheumatoid arthritis model; significant reduction observed after 24 hrs; type: functional
Rattus norvegicus [13] = organism: Rattus norvegicus; test: Dose required for inhibition of paw swelling in rat adjuvant rheumatoid arthritis model; significant reduction observed after 7 days; type: functional
[14] = Mean residence time was determined in rats at a single dose of 10 mg/kg i.v. and p.o.; type: ADME, organism-based; design: dose 10 mg/kg, route oral; conditions: rat, in vivo, po
[15] = Half-life was determined in rats at a single dose of 10 mg/kg i.v. and p.o.; type: ADME, organism-based; design: dose 10 mg/kg, route oral; conditions: rat, in vivo, po
[16] = Plasma clearance was determined in rats at a single dose of 10 mg/kg i.v. and p.o.; type: ADME, organism-based; design: dose 10 mg/kg, route oral; conditions: rat, in vivo, po
[17] = Time required to reach the maximum plasma concentration was determined in rats at a single dose of 10 mg/kg i.v. and p.o.; type: ADME, organism-based; design: dose 10 mg/kg, route oral; conditions: rat, po
[18] = Oral bioavailability was determined in rats at a single dose of 10 mg/kg i.v. and p.o.; type: ADME, organism-based; conditions: rat, in vivo
[19] = Maximum plasma concentration was determined in rats at a single dose of 10 mg/kg i.v. and p.o.; type: ADME, organism-based; design: dose 10 mg/kg, route oral; conditions: rat, po
[20] = target: Receptor tyrosine-protein kinase erbB-2 (Homo sapiens, UniProt P04626); test: Inhibitory activity against HER2 kinase; how it was run: as §2
Chain of Receptor tyrosine-protein kinase erbB-2 (P04626 whole entry): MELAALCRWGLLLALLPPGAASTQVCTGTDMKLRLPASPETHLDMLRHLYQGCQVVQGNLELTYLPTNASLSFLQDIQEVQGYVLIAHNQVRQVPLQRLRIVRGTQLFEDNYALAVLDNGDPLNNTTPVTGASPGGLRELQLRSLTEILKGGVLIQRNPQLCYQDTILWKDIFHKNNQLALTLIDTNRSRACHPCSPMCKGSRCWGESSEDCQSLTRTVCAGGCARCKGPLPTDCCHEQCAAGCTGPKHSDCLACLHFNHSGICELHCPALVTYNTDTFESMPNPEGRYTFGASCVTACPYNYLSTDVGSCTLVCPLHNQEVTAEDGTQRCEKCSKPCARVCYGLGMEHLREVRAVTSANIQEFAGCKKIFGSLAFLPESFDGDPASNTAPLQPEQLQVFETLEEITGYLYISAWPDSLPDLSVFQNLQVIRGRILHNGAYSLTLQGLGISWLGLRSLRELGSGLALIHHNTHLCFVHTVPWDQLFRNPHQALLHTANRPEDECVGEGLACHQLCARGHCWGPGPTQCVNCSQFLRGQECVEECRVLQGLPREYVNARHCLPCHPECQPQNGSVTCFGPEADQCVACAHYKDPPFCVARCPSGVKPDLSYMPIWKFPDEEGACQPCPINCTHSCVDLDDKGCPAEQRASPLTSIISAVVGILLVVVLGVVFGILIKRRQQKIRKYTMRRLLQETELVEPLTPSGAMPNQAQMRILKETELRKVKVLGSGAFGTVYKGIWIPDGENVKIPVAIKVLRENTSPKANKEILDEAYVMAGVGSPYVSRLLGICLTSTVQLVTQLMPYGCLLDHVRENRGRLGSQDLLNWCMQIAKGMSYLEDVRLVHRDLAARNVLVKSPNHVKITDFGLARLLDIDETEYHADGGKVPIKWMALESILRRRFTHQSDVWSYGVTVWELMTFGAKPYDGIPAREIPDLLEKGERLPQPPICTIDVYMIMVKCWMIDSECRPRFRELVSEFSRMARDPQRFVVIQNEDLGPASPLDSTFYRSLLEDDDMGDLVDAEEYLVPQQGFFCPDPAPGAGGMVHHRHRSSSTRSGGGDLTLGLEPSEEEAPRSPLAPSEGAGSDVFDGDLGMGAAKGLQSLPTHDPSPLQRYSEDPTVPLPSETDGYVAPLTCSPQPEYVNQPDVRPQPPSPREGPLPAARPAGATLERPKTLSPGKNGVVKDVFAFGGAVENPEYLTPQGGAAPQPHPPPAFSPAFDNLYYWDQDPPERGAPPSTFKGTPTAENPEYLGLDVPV

Chain of Tyrosine-protein kinase HCK (P08631 whole entry): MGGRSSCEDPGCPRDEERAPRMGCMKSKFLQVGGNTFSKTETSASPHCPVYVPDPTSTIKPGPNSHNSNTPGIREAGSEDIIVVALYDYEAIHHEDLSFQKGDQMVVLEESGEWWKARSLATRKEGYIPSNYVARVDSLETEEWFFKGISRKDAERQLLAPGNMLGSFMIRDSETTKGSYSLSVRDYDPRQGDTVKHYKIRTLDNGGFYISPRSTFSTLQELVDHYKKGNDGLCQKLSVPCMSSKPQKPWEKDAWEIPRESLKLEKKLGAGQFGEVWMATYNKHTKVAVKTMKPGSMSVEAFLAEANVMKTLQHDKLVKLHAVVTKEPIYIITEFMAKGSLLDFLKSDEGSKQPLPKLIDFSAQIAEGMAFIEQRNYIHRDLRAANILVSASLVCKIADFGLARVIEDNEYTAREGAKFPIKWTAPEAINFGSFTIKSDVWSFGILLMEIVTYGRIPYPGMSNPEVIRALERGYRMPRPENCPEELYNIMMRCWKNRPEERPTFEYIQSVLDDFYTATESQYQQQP
Chain of Cyclin-dependent kinase 4 (P11802 whole entry): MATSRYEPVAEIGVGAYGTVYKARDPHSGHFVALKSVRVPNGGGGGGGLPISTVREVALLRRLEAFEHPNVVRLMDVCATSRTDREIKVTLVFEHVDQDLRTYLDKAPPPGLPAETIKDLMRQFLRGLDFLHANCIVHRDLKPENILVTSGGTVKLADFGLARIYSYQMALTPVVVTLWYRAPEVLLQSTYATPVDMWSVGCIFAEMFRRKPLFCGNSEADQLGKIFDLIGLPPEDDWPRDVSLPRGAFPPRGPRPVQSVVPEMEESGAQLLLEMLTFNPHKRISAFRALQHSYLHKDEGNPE
Chain of Tyrosine-protein kinase Fgr (P09769 whole entry): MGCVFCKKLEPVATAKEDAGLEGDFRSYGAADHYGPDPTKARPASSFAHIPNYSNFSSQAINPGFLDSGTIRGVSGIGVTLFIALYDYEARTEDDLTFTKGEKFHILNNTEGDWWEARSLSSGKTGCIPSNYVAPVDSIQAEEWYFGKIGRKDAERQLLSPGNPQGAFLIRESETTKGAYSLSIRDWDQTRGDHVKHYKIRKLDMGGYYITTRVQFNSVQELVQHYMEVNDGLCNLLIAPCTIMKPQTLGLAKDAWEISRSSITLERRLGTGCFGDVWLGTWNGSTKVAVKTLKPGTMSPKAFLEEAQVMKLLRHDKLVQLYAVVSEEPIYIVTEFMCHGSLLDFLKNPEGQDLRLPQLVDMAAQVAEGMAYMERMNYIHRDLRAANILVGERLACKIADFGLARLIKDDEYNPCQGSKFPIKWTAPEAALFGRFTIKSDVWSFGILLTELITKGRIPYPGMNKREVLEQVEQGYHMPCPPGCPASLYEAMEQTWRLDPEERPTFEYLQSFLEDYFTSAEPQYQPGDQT
Chain of Vascular endothelial growth factor receptor 2 (P35968 whole entry): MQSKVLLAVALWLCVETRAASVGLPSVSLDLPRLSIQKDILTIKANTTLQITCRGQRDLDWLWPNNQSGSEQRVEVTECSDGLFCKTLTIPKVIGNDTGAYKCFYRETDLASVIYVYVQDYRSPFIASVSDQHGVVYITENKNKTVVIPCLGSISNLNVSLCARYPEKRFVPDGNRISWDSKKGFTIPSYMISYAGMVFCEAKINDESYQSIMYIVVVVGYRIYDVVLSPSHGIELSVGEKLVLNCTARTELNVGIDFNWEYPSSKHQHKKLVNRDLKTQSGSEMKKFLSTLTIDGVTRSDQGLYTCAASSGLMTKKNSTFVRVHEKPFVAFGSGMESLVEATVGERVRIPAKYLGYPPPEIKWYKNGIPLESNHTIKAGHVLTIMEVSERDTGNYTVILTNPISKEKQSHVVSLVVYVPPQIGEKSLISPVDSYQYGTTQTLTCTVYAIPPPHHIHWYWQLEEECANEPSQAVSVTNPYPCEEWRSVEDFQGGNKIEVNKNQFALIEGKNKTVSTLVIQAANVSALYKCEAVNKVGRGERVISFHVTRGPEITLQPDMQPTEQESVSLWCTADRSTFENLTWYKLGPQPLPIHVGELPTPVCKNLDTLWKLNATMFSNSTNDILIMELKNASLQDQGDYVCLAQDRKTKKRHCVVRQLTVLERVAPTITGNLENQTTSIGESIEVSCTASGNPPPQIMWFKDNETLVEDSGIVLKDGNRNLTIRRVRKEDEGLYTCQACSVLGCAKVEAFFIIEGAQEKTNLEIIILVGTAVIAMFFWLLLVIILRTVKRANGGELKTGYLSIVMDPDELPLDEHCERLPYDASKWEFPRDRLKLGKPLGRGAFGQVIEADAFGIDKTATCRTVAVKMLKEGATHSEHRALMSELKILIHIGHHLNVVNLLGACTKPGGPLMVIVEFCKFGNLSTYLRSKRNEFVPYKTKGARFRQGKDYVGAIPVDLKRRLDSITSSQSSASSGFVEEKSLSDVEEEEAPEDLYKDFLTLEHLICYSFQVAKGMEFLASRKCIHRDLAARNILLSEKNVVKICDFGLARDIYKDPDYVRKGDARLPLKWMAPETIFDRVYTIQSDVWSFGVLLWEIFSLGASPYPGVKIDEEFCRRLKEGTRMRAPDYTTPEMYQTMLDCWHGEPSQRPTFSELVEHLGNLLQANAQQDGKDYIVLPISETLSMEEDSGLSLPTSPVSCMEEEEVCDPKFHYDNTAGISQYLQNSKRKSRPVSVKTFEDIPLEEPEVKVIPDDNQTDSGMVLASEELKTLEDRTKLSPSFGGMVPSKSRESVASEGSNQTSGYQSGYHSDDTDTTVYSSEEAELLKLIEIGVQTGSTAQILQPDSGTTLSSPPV
Chain of Proto-oncogene tyrosine-protein kinase Src (P12931 2-536 limits assumed): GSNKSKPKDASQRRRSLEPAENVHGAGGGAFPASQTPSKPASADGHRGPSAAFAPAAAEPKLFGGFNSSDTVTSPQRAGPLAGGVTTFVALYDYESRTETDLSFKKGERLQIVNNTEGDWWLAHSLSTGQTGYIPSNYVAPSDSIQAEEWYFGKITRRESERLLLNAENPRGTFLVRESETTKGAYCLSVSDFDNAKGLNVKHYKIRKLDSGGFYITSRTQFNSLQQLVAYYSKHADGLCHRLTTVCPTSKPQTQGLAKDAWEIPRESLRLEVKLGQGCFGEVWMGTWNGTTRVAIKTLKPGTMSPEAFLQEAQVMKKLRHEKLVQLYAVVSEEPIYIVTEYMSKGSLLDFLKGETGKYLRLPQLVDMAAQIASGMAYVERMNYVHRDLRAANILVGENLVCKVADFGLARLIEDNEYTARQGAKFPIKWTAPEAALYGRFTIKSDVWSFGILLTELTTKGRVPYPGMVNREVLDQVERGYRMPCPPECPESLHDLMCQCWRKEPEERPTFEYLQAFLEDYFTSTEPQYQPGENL

| Structure (SMILES) | IC50 [1] [nM] | IC50 [2] [nM] | other results |
| --- | --- | --- | --- |
| Cc1cccc(Cl)c1NC(=O)c1cnc(NC(=O)C2CC2)s1 | 35 |  |  |
| Cc1cccc(Cl)c1NC(=O)c1cnc(Nc2cccc(N3CCN[C@@H](C)C3)n2)s1 | < 1 | 6 |  |
| Cc1cccc(Cl)c1NC(=O)c1cnc(Nc2ccccc2)s1 | 0.6 | 210 |  |
| Cc1cccc(Cl)c1NC(=O)c1cnc(Nc2ccnnc2)s1 | 4 | 350 |  |
| Cc1cccc(Cl)c1NC(=O)c1cnc(Nc2cc(NCCN3CCCC3)ncn2)s1 | 0.4 | 19 | Ki [1]: 0.06 nM |
| Cc1cccc(Cl)c1NC(=O)c1cnc(Nc2cccc(NCCN3CCOCC3)n2)s1 | < 1 | 11 |  |
| Cc1cc(C)nc(Nc2ncc(C(=O)Nc3c(C)cccc3Cl)s2)n1 | 50 |  |  |
| Cc1ccnc(Nc2ncc(C(=O)Nc3c(C)cccc3Cl)s2)c1 | 0.5 | 85 |  |
| Cc1cccc(Cl)c1NC(=O)c1cnc(NC2CCCCC2)s1 | 374 |  |  |
| Cc1cccc(Cl)c1NC(=O)c1cnc(Nc2cc(NCCN3CCOCC3)ncn2)s1 | 4 | 17 |  |
| Cc1cc(C)nc(Nc2ncc(C(=O)Nc3c(C)cccc3Cl)s2)c1 | 4 |  |  |
| Cc1cccnc1Nc1ncc(C(=O)Nc2c(C)cccc2Cl)s1 | 7.3 | 365 |  |
| Cc1cccc(Cl)c1NC(=O)c1cnc(Nc2cc(N3CCOCC3)ncn2)s1 | < 1 | 3 |  |
| Cc1cccc(Cl)c1NC(=O)c1cnc(Nc2cccnc2)s1 | 6.7 |  |  |
| Cc1cc(C)cc(Nc2ncc(C(=O)Nc3c(C)cccc3Cl)s2)c1 | 2 | 883 |  |
| Cc1cccc(Cl)c1NC(=O)c1cnc(Nc2ccccn2)s1 | 1.2 |  |  |
| Cc1cccc(Cl)c1NC(=O)c1cnc(Nc2ccncc2)s1 | 10 |  |  |
| Cc1ccc(Nc2ncc(C(=O)Nc3c(C)cccc3Cl)s2)nc1 | 1.1 | 156 |  |
| Cc1cc(N(C)c2ncc(C(=O)Nc3c(C)cccc3Cl)s2)nc(C)n1 | 2340 |  |  |
| Cc1cc(Nc2ncc(C(=O)Nc3c(C)cccc3Cl)s2)nc(C)n1 | 1.2 | 80 | IC50 [3]: 6 nM; IC50 [4]: < 1 nM; IC50 [5]: 2 nM; IC50 [6]: > 25000 nM; IC50 [7]: > 25000 nM; IC50 [8]: < 1 nM; Ki [1]: 0.13 nM; IC50 [9]: > 10000 nM; IC50 [10]: > 10000 nM; Binding [11]: 93.6%; Dose (Rattus norvegicus [12]): 3 mg/kg; Dose (Rattus norvegicus [13]): 1 mg/kg; MRT [14]: 4 h; half-life [15]: 4 h; Cl [16]: 29 mL/min/kg; Tmax [17]: 1 h; bioavailability [18]: 65%; Cmax [19]: 2000 nM; IC50 [20]: 5200 nM |
| Cc1cc(Nc2ncc(C(=O)N(C)c3c(C)cccc3Cl)s2)nc(C)n1 | 277 |  |  |
| Cc1cccc(Nc2ncc(C(=O)Nc3c(C)cccc3Cl)s2)n1 | < 1 | 106 |  |

Source: ChEMBL document CHEMBL1138725, “Discovery of novel 2-(aminoheteroaryl)-thiazole-5-carboxamides as potent and orally active Src-family kinase p56(Lck) inhibitors” (Bioorg Med Chem Lett, 2004)
